High-throughput results from PubChem.
HTRA1 inh: HTRA1 serine protease inhibitors, primary screen, biochemical, fluorescence polarization, HTS; inhibition, % at 5.96 µM; recombinant HTRA1, FP-rhodamine activity-based probe; hit rate 0.5% among 340,000; AID 504803, 2011; Q92743; in the data active = inhibition above about 36%
Target sequence (Q92743 whole entry, looked up): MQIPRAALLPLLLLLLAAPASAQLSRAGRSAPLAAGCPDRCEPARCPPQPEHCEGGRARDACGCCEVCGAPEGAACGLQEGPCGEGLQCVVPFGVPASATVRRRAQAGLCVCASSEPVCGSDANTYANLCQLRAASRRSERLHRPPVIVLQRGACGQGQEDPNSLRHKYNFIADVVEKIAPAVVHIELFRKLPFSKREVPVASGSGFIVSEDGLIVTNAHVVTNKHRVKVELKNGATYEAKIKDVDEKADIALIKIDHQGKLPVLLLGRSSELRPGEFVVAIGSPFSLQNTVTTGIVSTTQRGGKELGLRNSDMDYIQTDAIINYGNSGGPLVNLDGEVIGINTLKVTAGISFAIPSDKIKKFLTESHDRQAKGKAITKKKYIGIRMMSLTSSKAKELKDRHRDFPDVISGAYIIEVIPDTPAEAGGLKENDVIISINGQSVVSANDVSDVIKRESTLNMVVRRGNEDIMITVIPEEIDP
TCR CD3 inh: inhibitors of human TCR-CD3 interaction, primary screen, biochemical, fluorescence, TAMRA-labeled TCR probe. hit rate 0.37% among 360,000. inhibition, % at 9.4 µM. AID 651800, 2012; in the data active = inhibition above about 19%;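 also: recombinant mutant TCR 2C K166C tagged with TAMRA read by polarization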
ATG4B inhibitor: ATG4B protease inhibitors, primary screen, biochemical, fluorescence, uHTS; ATG4B cleavage of LC3-PLA2, NBD-HPC fluorescence, 1 h; inhibition, % at 8.33 µM; hit rate 0.51% among 340,000; in the data active = inhibition above about 40%
SIAE primary: human SIAE inhibitors, primary screen, biochemical, fluorescence polarization, FP-Rh probe, 1536-well HTS; hit rate 0.69% among 370,000; SIAE FP-Rh probe binding; inhibition, % at 9.66 µM; Sialate O-acetylesterase (Homo sapiens), Q9HAT2;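 active = inhibition above a cutoff: mean of compounds within the control limits plus 3 SD of those, cut at about 17% in these data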
PRMT1 inh: PRMT1 methyltransferase inhibitors, primary screen, biochemical, fluorescence polarization. AID 652257, 2013. recombinant PRMT1, activity-based probe fluorescence polarization. Protein arginine N-methyltransferase 1 (Homo sapiens), Q99873. hit rate 1.3% among 370,000. inhibition, % at 2.79 µM;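 active = inhibition above about 21% made by adding two undisclosed values, limit read from the data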
mABHD4 FP: ABHD4 inhibitors, primary screen, biochemical, fluorescence polarization, mouse. (Lyso)-N-acylphosphatidylethanolamine lipase (Mus musculus), Q8VD66. hit rate 0.54% among 370,000. inhibition, % at 8.92 µM. AID 720543, 2013. purified mABHD4, FP-Rh probe fluorescence polarization;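 active = inhibition exceeding the mean over every tested compound plus 3 SD, cut at about 30% in these data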
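assay system = mABHD4 protein | compound dosing = single nominal dose of 8.92 µM, 0.89% DMSO final | read-out basis = percent inhibition of probe binding, normalized to plate controls | schedule = Enzyme–compound pre-incubation 45 min, then probe 60 min, both 25 °C | detection = fluorescence polarization, excitation 525 nm, emission 598 nm, BODIPY TMR filters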
PRMT1 confirm: PRMT1 methyltransferase inhibitors, confirmation, biochemical, fluorescence polarization, triplicate; inhibition, % at 2.79 µM; shares compounds with PRMT1 inh; recombinant His-PRMT1, activity-based probe fluorescence polarization; hit rate 42% among 3,300; AID 687036, 2013;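 active = mean inhibition across replicates above the hit cutoff derived for the earlier primary screen, cut at about 22% in these data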
A number is an active result; 0 = inactive; - = no result shown. In the library only some 2.9% were active in any assay of this set; here they are far more common.

SMILES	HTRA1 inh	TCR CD3 inh	ATG4B inhibitor	SIAE primary	PRMT1 inh	mABHD4 FP	PRMT1 confirm
COc1cc(NC(=O)c2ccno2)cc(C(=O)Nc2cccc(C(F)(F)F)c2)c1	0	0	0	0	0	0	-
CCn1cc(C(=O)N2CCn3c(nc4ccccc43)C2)c(=O)c2ccc(C)nc21	0	0	0	0	31	0	0
C/C(=N\Nc1nc2ccccc2s1)c1ccc2c(c1)OCO2	0	0	0	0	0	0	-
COC(=O)c1ccccc1S(=O)(=O)N(Cc1ccco1)Cc1cc2cc(OC)ccc2[nH]c1=O	0	0	0	0	29.8	0	0
FC(F)(F)c1ccccc1NC(=S)OCCN1CCCC12CCC(c1ccccc1)CC2 (configuration not stated)	-	-	-	0	41.7	0	24.7
CC(C)(C)NC(=O)C(c1ccc(C#N)cc1)n1c(=O)c(-c2ccco2)nc2ccccc21 (configuration not stated)	-	0	-	0	30.6	0	35.8
CCOC(=O)c1c(SCCN2CCCC2)n(-c2ccccc2)c(=S)n(-c2ccccc2)c1=O	0	0	0	0	51.6	0	39.6
COC(=O)C1CN(Cc2cn(Cc3ccc(OC)cc3)nn2)CCS(=O)(=O)N1Cc1ccccc1 (configuration not stated)	-	-	-	0	0	0	-
Cc1cc(Br)cn2c(Cc3ccsc3)c(-c3ccco3)nc12	-	0	-	0	27.2	0	0
Cc1cccc(C(=O)Nc2c(-c3ccc(C(F)(F)F)cc3)nc3ncccn23)c1	-	-	-	0	0	0	-
Cc1ccc2nc(SCC(=O)c3cc(C)n(C)c3C)[nH]c2c1	0	0	0	0	0	0	-
CN(Cc1ccccc1F)C(=O)C1CCC(CNS(=O)(=O)c2cccc3cccnc23)CC1 (configuration not stated)	-	-	-	0	0	0	-
O=C(CC(Nc1ccccc1Cl)C(=O)O)c1ccccc1 (configuration not stated)	0	0	0	0	30.8	0	0
CCOC(=O)C1=C(C)N=c2sc(=Cc3ccc(OCC(=O)O)cc3)c(=O)n2C1c1ccc(SC)cc1 (configuration not stated)	-	0	-	0	30	0	0
CCCN1C(=O)/C(=c2\sc3nc(=O)c(Cc4ccc(C)cc4)nn3c2=O)c2ccccc21	0	0	0	0	0	0	-
O=c1c2ccccc2sn1-c1ccc(S(=O)(=O)N2CCCCC2)cc1	0	0	0	0	43	0	63
O=C(Cc1cc(=O)[nH][nH]1)N/N=C/c1ccccc1C(F)(F)F	-	-	-	0	0	0	-
Cc1nc2c3ccccc3nc(NNC(=O)CCC(=O)NC3CCCC3)n2n1	0	0	0	0	0	0	-
O=C1CC(NCc2ccc3c(c2)OCO3)C(=O)N1CCc1ccccc1 (configuration not stated)	0	0	0	0	44.2	0	0
COC(=O)c1ccccc1NC(=O)CSc1nnc(-c2ccncc2)o1	0	0	0	0	34	0	45
CC(C)(C)c1ccc(C(=O)CC(Sc2ccc(Cl)cc2)C(=O)O)cc1 (configuration not stated)	0	0	0	0	72.9	0	84.7
Nc1[nH]c(C(=O)c2ccc(Br)cc2)c(-c2ccc(Br)cc2)c1C(=O)NCCc1c[nH]c2ccccc12	-	0	-	0	0	0	-
Oc1ccc2[nH]cc(-c3cccs3)c2c1-c1ccccc1	-	-	-	0	0	0	-
c1ccc(Nc2cccc(Nc3ccccc3)n2)cc1	0	0	0	0	37	0	42
Cc1nn(C)c(C)c1NS(=O)(=O)c1cccc(Br)c1	0	0	0	0	0	0	-
SMILES	HTRA1 inh	TCR CD3 inh	ATG4B inhibitor	SIAE primary	PRMT1 inh	mABHD4 FP	PRMT1 confirm
Cc1ccc(-n2c(SCC(=O)N/N=C/C=C\c3ccco3)nnc2-c2ccccc2)cc1	-	-	-	0	0	0	-
O=C(NC1CCCCN(Cc2cccc(C(F)(F)F)c2)C1=O)c1ccc(Cl)cc1 (configuration not stated)	-	-	-	0	0	0	-
CC(=O)Nc1ccc(SC(Sc2ccc(NC(C)=O)cc2)c2ccccc2)cc1	0	0	0	0	29.0	0	21.7
Cc1ccnc(SCc2cc(=O)c(OC(=O)c3ccc(C#N)cc3)co2)n1	-	-	-	0	0	0	-
COC/C=C/C1=CC2=CC(=O)C(C)(OC(=O)C3CCCC3)C(=O)C2=CO1 (configuration not stated)	0	0	0	0	46.4	0	24.4
NS(=O)(=O)c1ccc(CCNC2CC(=O)N(Cc3ccccc3)C2=O)cc1 (configuration not stated)	0	0	0	0	62.8	0	0
O=C(CC(Nc1ccc(Cl)cc1)C(=O)O)c1ccccc1 (configuration not stated)	0	0	0	0	0	0	-
CC(=O)N1CCN(CC(=O)c2ccc(Br)cc2)CC1	0	0	0	0	0	0	-
COc1ccc(C2CC(=O)C(c3cccc(C)c3)=CN2Cc2ccccc2)cc1 (configuration not stated)	-	0	-	0	0	0	-
Cc1sc(NC(=O)CSc2nnc(C)c(=O)[nH]2)c(C#N)c1C	0	0	0	0	26.6	0	23.7
CCC(C)N(C(=O)CN1C(=O)C2CCCCN2C(=O)c2ccccc21)C(C)CC (configuration not stated)	-	-	-	0	0	0	-
CC(C(=O)Nc1ccc(O)cc1C(=O)O)N1C(=O)/C(=C\c2cccs2)SC1=S (configuration not stated)	0	0	0	0	58	0	28
CCCCNc1c(-c2ccc(OC)c(SC3CCCCC3)c2)nc2cnccn12	0	-	0	-	-	-	-
CC(=O)Nc1ccc(SCC(=O)c2cc(C)n(-c3ccccc3F)c2C)cc1	0	0	0	0	28	0	30
COc1ccc(CCNC(=O)Cn2nc(-c3ccccc3)ccc2=O)cc1	-	-	-	0	0	0	-
Cc1ccc(NC(=O)CC2SC3=NCCN3C2=O)cc1 (configuration not stated)	0	0	0	0	94	0	0
CC(=O)NC1C(=O)N=C(SCC(=O)Nc2c(C)cccc2C)NC1=O (configuration not stated)	0	0	0	0	42	0	0
COc1ccc(C(C(=O)NC(C)(C)C)n2c(=O)c(-c3ccco3)nc3ccccc32)cc1 (configuration not stated)	-	0	-	0	31.1	0	0
N#Cc1c2nc3ccccc3nc2n2cc(NC(=O)c3ccc(F)cc3)ccc12	0	0	0	0	40.9	0	0
CCOC(=O)C1=C(O)/C(=C\c2cccs2)N=C1C	0	0	0	0	0	0	-
Cc1nc2c([nH]1)C1(CCN(Cc3ccccc3)CC1)C(C#N)=C(N)O2	0	0	0	0	42	0	0
COCCSc1ccccc1C(=O)Nc1cc(C)on1	0	0	0	0	26.2	0	22.2
